In ChEMBL document CHEMBL1165866, “Design, synthesis, and in vitro antitumor evaluation of novel diaryl ureas derivatives” (Eur J Med Chem, 2010):

How the values were obtained:
A549 [1] = assay: Cytotoxicity against human A549 cells assessed as growth inhibition at 10 uM after 72 hrs by MTT based WST-8 assay; format: functional; conditions: A549, 72 h, read-out: GI
How it was run: (§1)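 Single-concentration screen at 10 μM. Cells in RPMI1640 with 10% FBS were seeded at 5.0×10^3 cells/well, adhered for 4 h, then exposed for 72 h at 37 °C, 5% CO2. Medium was removed and WST-8 reagent added for 1.5 h. Absorbance was read at 450 nm with 650 nm correction and growth was expressed as percentage of vehicle-control absorbance.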

MDA-MB-231 [2] = assay: Cytotoxicity against human MDA-MB-231 cells assessed as growth inhibition at 10 uM after 72 hrs by MTT based WST-8 assay; format: functional; conditions: MDA-MB-231, 72 h, read-out: GI; how it was run: as §1
A549 [3] = assay: Cytotoxicity against human A549 cells assessed as growth inhibition after 72 hrs by MTT based WST-8 assay; format: functional, cell-based; conditions: A549, 72 h
How it was run: (§2)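 Cells in RPMI1640 with 10% FBS were seeded at 5.0×10^3 cells/well and left to adhere for 4 h at 37 °C, 5% CO2. Compound was then added for 72 h. Medium was removed and WST-8 reagent (stock: 5 mM WST-8, 0.2 mM 1-methoxyphenazinium salt, 150 mM NaCl) was added for 1.5 h at 37 °C. A450 was read with 650 nm correction. IC50 was taken from concentration–response curves as % of vehicle-control absorbance.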

MDA-MB-231 [4] = assay: Cytotoxicity against human MDA-MB-231 cells assessed as growth inhibition after 72 hrs by MTT based WST-8 assay; format: functional, cell-based; conditions: MDA-MB-231, 72 h; how it was run: as §2

Row | Compound | inhibition of growth at 10 µM (A549 [1]) | inhibition of growth at 10 µM (MDA-MB-231 [2]) | IC50 (A549 [3]) | IC50 (MDA-MB-231 [4])
1 | O=C(Nc1ccc(Oc2ccc(-c3nccs3)cc2)cc1)Nc1cc(C(F)(F)F)ccc1Cl | 75.5% | 60.4% | 7.04 µM | 8.9 µM
2 | O=C(Nc1ccc(Oc2ccc(-c3nccs3)cc2)cc1)Nc1ccc(Cl)c(C(F)(F)F)c1 | 77.6% | 69.6% | 3.81 µM | 6.06 µM
3 | O=C(Nc1ccc(Oc2ccc(-c3nccs3)cc2)cc1)Nc1ccc(Cl)c([N+](=O)[O-])c1 | 77.1% | 72.8% | 3.89 µM | 6.87 µM
4 | COC(=O)c1sccc1NC(=O)Nc1ccc(Oc2ccc(-c3nccs3)cc2)cc1 | 6.78% | 11% |  | 
5 | O=C(Nc1ccc(Cl)cc1)Nc1ccc(Oc2ccc(-c3ncc[nH]3)cc2)cc1 | 8.86% | 47.6% |  | 
6 | O=C(Nc1ccc(Oc2ccc(-c3ncc[nH]3)cc2)cc1)Nc1cc(Br)cc(C(F)(F)F)c1 | 44.1% | -13.6% |  | 
7 | O=C(Nc1ccc(Oc2ccc(-c3ncc[nH]3)cc2)cc1)Nc1ccc(F)c(Cl)c1 | 14.6% | 4.2% |  | 
8 | COC(=O)c1sccc1NC(=O)Nc1ccc(Oc2ccc(-c3ncc[nH]3)cc2)cc1 | 2.34% | -1.46% |  | 
9 | O=C(Nc1ccc(Oc2ccc(-c3ncc[nH]3)cc2)cc1)Nc1ccc(F)c(C(F)(F)F)c1 | 63.3% | 26.6% | 10.5 µM | 
10 | Cc1ccc(NC(=O)Nc2ccc(Oc3ccc(-c4ncc[nH]4)cc3)cc2)cc1 | 24.6% | 49.3% |  | 
11 | O=C(Nc1ccccc1)Nc1ccc(Oc2ccc(-c3ncc[nH]3)cc2)cc1 | 7.09% | 11.4% |  | 
12 | O=C(Nc1ccc(Oc2ccc(-c3nccs3)cc2)cc1)Nc1cccc(C(F)(F)F)c1 | 71.5% | 64.1% | 5.56 µM | 9.55 µM
13 | O=C(Nc1ccc(Cl)cc1)Nc1ccc(Oc2ccc(-c3nccs3)cc2)cc1 | 17.7% | 32.5% |  | 
14 | Cc1ccc(NC(=O)Nc2ccc(Oc3ccc(-c4nccs4)cc3)cc2)cc1 | 15.6% | 22.8% |  | 
15 | O=C(Nc1ccc(Oc2ccc(-c3ncc[nH]3)cc2)cc1)Nc1ccc(Cl)c(C(F)(F)F)c1 | 67.9% | 38.1% | 7.09 µM | 
16 | O=C(Nc1ccc(Oc2ccc(-c3ncc[nH]3)cc2)cc1)Nc1cc(C(F)(F)F)ccc1Cl | 22.3% | 32.3% |  | 
17 | O=C(Nc1ccc(Oc2ccc(-c3ncc[nH]3)cc2)cc1)Nc1ccc(Cl)c([N+](=O)[O-])c1 | 12.4% | 3.36% |  | 
18 | O=C(Nc1ccc(Oc2ccc(-c3nccs3)cc2)cc1)Nc1ccc(F)c(C(F)(F)F)c1 | 76.4% | 71.8% | 4.98 µM | 8.66 µM
19 | O=C(Nc1ccc(Oc2ccc(-c3nccs3)cc2)cc1)Nc1cc(Br)cc(C(F)(F)F)c1 | 81.7% | 72.8% | 2.71 µM | 4.19 µM
20 | O=C(Nc1ccc(Oc2ccc(-c3nccs3)cc2)cc1)Nc1ccc(F)c(Cl)c1 | 37.3% | 43.9% |  | 
21 | O=C(Nc1ccc(Oc2ccc(-c3ncc[nH]3)cc2)cc1)Nc1cccc(C(F)(F)F)c1 | 30% | 28.1% |  | 
22 | CNC(=O)c1cc(Oc2ccc(NC(=O)Nc3ccc(Cl)c(C(F)(F)F)c3)cc2)ccn1 [SORAFENIB] | 81.2% | 79.6% | 5.21 µM | 7.62 µM
